Ten compounds from ChEMBL document CHEMBL1811783, “Positive GABA(A) receptor modulators from Acorus calamus and structural analysis of (+)-dioxosarcoguaiacol by 1D and 2D NMR and molecular modeling” (J Nat Prod, 2011) can be followed below.

A word on the EC50: it is the concentration needed to bring the measured effect to its halfway point. Usually Emax stands for the maximal effect, on the per cent scale that the assay sets.

Holding throughout (type): cell-based
The subject of test [1] is Oocyte. Briefly: Allosteric modulation of gamma-aminobutyric acid receptor A alpha1beta2gamma2S expressed in Xenopus oocytes assessed as potentiation of GABA-mediated chloride current at 1 uM by voltage clamp assay. In outline: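 Rat α1β2γ2S cRNAs (1:1:10) injected into collagenase-defolliculated oocytes, stored at 18 °C, recorded days 1–5. Two-microelectrode voltage clamp at −70 mV in HEPES-buffered bath (pH 7.4). Compound in bath solution with GABA EC5–10 (from a 0.1 μM–1 mM GABA concentration–response) applied by automated fast perfusion at 300 μL/s. Read-out is IGABA potentiation.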

Test [2] can be described thus: Allosteric modulation of rat gamma-aminobutyric acid receptor A alpha1beta2gamma2S expressed in Xenopus oocytes assessed as potentiation of GABA-mediated chloride current after 20 secs by voltage clamp assay. As to conditions: Oocyte. In outline:
(§1)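 Rat α1β2γ2S cRNAs (1:1:10) injected into collagenase-defolliculated Xenopus oocytes, stored at 18 °C, recorded days 1–5. Two-microelectrode voltage clamp at −70 mV in 90 mM NaCl/1 mM KCl/1 mM MgCl2/1 mM CaCl2/5 mM HEPES pH 7.4. Compounds at 0.1–1000 μM co-applied by fast perfusion with GABA at EC5–10, determined from a 0.1 μM–1 mM GABA concentration–response. Read-out: IGABA potentiation.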

For test [3], the system named is Oocyte. Briefly: Allosteric modulation of rat gamma-aminobutyric acid receptor A alpha1beta2gamma2S expressed in Xenopus oocytes assessed as potentiation of GABA-mediated chloride current at 0.1 to 1000 uM after 20 secs by voltage clamp assay. The method in brief: as §1

As to `CCc1cc2c(s1)N(C)C(=O)CN=C2c1ccccc1Cl`, the Activity in the test with Oocyte [1] is 260%.

For the compound `CC1=C2[C@H](/C=C(\C)C(=O)O)CC[C@@H](C)[C@H]2CC1`, the Activity with Oocyte [1] was 400%.

As for `Cc1nnc2n1-c1ccc(Cl)cc1C(c1ccccc1Cl)=NC2`, the Activity in the test on Oocyte [1] came to 253%.

As for `CC1=CC[C@]2(CC1=O)[C@@H](C)CC[C@H]2C(C)C`, the EC50 in test [2] was 34 µM. Moreover, the maximal response (Emax) in the test with Oocyte [3] came out at 241%.

Consider `C[C@@H]1CCC2=C1C=C1C(C)(C)OO[C@@]1(O)C[C@H]2C`, for which the concentration giving a half-maximal response (EC50) in test [2] turned out to be 65.3 µM. In the test with Oocyte [3], the Emax amounted to 588%.

In the case of `C=C1CC/C=C(\C)CC[C@@H](C(C)C)C(=O)C1`, the EC50 in test [2] was found to be 135 µM. Besides, the maximum response (Emax) with Oocyte [3] worked out at 886%.

For the compound `C=C[C@]1(C)CC[C@@H](C(C)C)C(=O)C1=C(C)C`, the EC50 in test [2] is 109 µM. For the same compound, in the test with Oocyte [3], the Emax is 164%.

In the case of `C/C=C\c1cc(OC)c(OC)cc1OC` [CIS-ASARONE], the EC50 in test [2] came to 172 µM. Also, the Emax in the test on Oocyte [3] was 1200%.

With `Cc1ncc2n1-c1ccc(Cl)cc1C(c1ccccc1F)=NC2`, in the test on Oocyte [1], the Activity is 342%.

As to `C=C[C@]1(C)CC[C@@H](C(C)C)C(=O)[C@H]1C(=C)C`, the EC50 in test [2] stood at 64.8 µM. Also, the Emax in the test with Oocyte [3] amounted to 669%.
